# Assay results reported in ChEMBL document CHEMBL4002594, “Novel inhibitors of Plasmodium falciparum based on 2,5-disubstituted furans” (Eur J Med Chem, 2017).
# Legend:
# Format in all cases: ADME, organism-based
# [1] = Plasma concentration in Swiss outbred mouse at […], iv at 0.008 hrs by LC-MS analysis
# [2] = (§1) Plasma concentration in Swiss outbred mouse at […], iv at […] by LC-MS analysis
# [3] = Plasma concentration in Swiss outbred mouse at […], iv at 0.033 hrs by LC-MS analysis
# [4] = Plasma concentration in Swiss outbred mouse at […], iv at 0.08 hrs by LC-MS analysis
# [5] = as §1; remark: listed apart in the source
# [6] = Plasma concentration in Swiss outbred mouse at […], iv at 0.5 hrs by LC-MS analysis
# [7] = Plasma concentration in Swiss outbred mouse at […], iv at 1 hr by LC-MS analysis
# [8] = Plasma concentration in Swiss outbred mouse at […], iv at 2 hrs by LC-MS analysis
# [9] = Plasma concentration in Swiss outbred mouse at […], iv at 4 hrs by LC-MS analysis
# [10] = Plasma concentration in Swiss outbred mouse at […], iv at 7.5 hrs by LC-MS analysis
# [11] = Plasma concentration in Swiss outbred mouse at […], iv at 10 hrs by LC-MS analysis
# [12] = Plasma concentration in Swiss outbred mouse at […], iv at 24 hrs by LC-MS analysis
# [13] = Plasma concentration in Swiss outbred mouse at 48 mg/kg administered via oral gavage at […] by LC-MS analysis
# [14] = Plasma concentration in Swiss outbred mouse at 48 mg/kg administered via oral gavage at 0.5 hrs by LC-MS analysis
# In short: (§2)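 Single oral administration of 48 mg/kg to male Swiss outbred mice. Plasma concentration-time profile reported as the mean and range of n=2 mice per time point.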
# [15] = Plasma concentration in Swiss outbred mouse at 48 mg/kg administered via oral gavage at 1 hr by LC-MS analysis; in short: as §2
# [16] = Plasma concentration in Swiss outbred mouse at 48 mg/kg administered via oral gavage at 2 hrs by LC-MS analysis; in short: as §2
# [17] = Plasma concentration in Swiss outbred mouse at 48 mg/kg administered via oral gavage at 4 hrs by LC-MS analysis; in short: as §2
# [18] = Plasma concentration in Swiss outbred mouse at 48 mg/kg administered via oral gavage at 7.5 hrs by LC-MS analysis; in short: as §2
# [19] = Plasma concentration in Swiss outbred mouse at 48 mg/kg administered via oral gavage at 10 hrs by LC-MS analysis; in short: as §2
# [20] = Plasma concentration in Swiss outbred mouse at 48 mg/kg administered via oral gavage at 24 hrs by LC-MS analysis; in short: as §2
# [21] = Plasma concentration in Sprague-Dawley rat at 1 mg/kg, iv administered as 10 mins infusion measured at 0.08 hrs by LC-MS analysis
# In short: (§3)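 Male Sprague Dawley rats were dosed IV (nominal 1 mg/kg; 0.9 mg/kg actual) or orally (nominal 20 mg/kg; 19 mg/kg actual). Plasma concentration–time profiles were determined, with n=2 rats per time point, and mean and range reported.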
# [22] = (§4) Plasma concentration in Sprague-Dawley rat at 1 mg/kg, iv administered as 10 mins infusion measured at […] by LC-MS analysis
# [23] = as §4; remark: listed apart in the source
# [24] = Plasma concentration in Sprague-Dawley rat at 1 mg/kg, iv administered as 10 mins infusion measured at 0.5 hrs by LC-MS analysis; in short: as §3
# [25] = Plasma concentration in Sprague-Dawley rat at 1 mg/kg, iv administered as 10 mins infusion measured at 1.17 hrs by LC-MS analysis; in short: as §3
# [26] = Plasma concentration in Sprague-Dawley rat at 1 mg/kg, iv administered as 10 mins infusion measured at 2.67 hrs by LC-MS analysis; in short: as §3
# [27] = Plasma concentration in Sprague-Dawley rat at 1 mg/kg, iv administered as 10 mins infusion measured at 5.17 hrs by LC-MS analysis; in short: as §3
# [28] = Plasma concentration in Sprague-Dawley rat at 1 mg/kg, iv administered as 10 mins infusion measured at 10.17 hrs by LC-MS analysis; in short: as §3
# [29] = Plasma concentration in Sprague-Dawley rat at 1 mg/kg, iv administered as 10 mins infusion measured at 16.17 hrs by LC-MS analysis; in short: as §3
# [30] = Plasma concentration in Sprague-Dawley rat at 1 mg/kg, iv administered as 10 mins infusion measured at 24.17 hrs by LC-MS analysis; in short: as §3
# [31] = (§5) Plasma concentration in Sprague-Dawley rat at 20 mg/kg administered via oral gavage at […] by LC-MS analysis
# [32] = Plasma concentration in Sprague-Dawley rat at 20 mg/kg administered via oral gavage at 0.5 hrs by LC-MS analysis; in short: as §3
# [33] = Plasma concentration in Sprague-Dawley rat at 20 mg/kg administered via oral gavage at 1 hr by LC-MS analysis; in short: as §3
# [34] = as §5; remark: listed apart in the source
# [35] = Plasma concentration in Sprague-Dawley rat at 20 mg/kg administered via oral gavage at 4 hrs by LC-MS analysis; in short: as §3
# [36] = Plasma concentration in Sprague-Dawley rat at 20 mg/kg administered via oral gavage at 5 hrs by LC-MS analysis; in short: as §3
compound,measurement,setting,value
CN(C)CCCNc1ccc(-c2ccc(F)c(Cl)c2)o1,concentration at 0.008 h,[1],841 nM
same,concentration at […],[2],310 nM
same,concentration at 0.033 h,[3],149 nM
same,concentration at 0.08 h,[4],80 nM
same,concentration at […],[5],54 nM
same,concentration at 0.5 h,[6],44 nM
same,concentration at 1 h,[7],43 nM
same,concentration at 2 h,[8],26 nM
same,concentration at 4 h,[9],29 nM
same,concentration at 7.5 h,[10],31 nM
same,concentration at 10 h,[11],23 nM
same,concentration at 24 h,[12],22 nM
same,concentration at […],[13],171 nM
same,concentration at 0.5 h,[14],812 nM
same,concentration at 1 h,[15],693 nM
same,concentration at 2 h,[16],494 nM
same,concentration at 4 h,[17],132 nM
same,concentration at 7.5 h,[18],239 nM
same,concentration at 10 h,[19],192 nM
same,concentration at 24 h,[20],208 nM
same,concentration at 0.08 h,[21],334 nM
same,concentration at […],[22],255 nM
same,concentration at […],[23],71 nM
same,concentration at 0.5 h,[24],36 nM
same,concentration at 1.17 h,[25],29 nM
same,concentration at 2.67 h,[26],20 nM
same,concentration at 5.17 h,[27],35 nM
same,concentration at 10.17 h,[28],29 nM
same,concentration at 16.17 h,[29],25 nM
same,concentration at 24.17 h,[30],20 nM
same,concentration at […],[31],45.5 nM
same,concentration at 0.5 h,[32],65 nM
same,concentration at 1 h,[33],80 nM
same,concentration at […],[34],50 nM
same,concentration at 4 h,[35],28 nM
same,concentration at 5 h,[36],27 nM
